The results in this text go back to ChEMBL document CHEMBL1125776, “Enantioselective and diastereoselective hydroxylation of bufuralol. Absolute configuration of the 7-(1-hydroxyethyl)-2-[1-hydroxy-2-(tert-butylamino)ethyl]benzofurans, the benzylic hydroxylation metabolites” (J Med Chem, 1991).

The species entered for experiment [1] is Homo sapiens. Put plainly: Mean of rate of formation in all human liver microsomes. The format is functional, organism-based. The arrangement: unit not given here. In a few lines:
(§1)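 Human liver microsomes from frozen bank tissue, washed and resuspended in 100 mM potassium phosphate/20% glycerol/1 mM EDTA, pH 7.4. Incubated with (1'R)- or (1'S)-bufuralol 200 μM, 3 mg protein, NADP+ 1 mM, glucose 6-phosphate 20 mM, MgCl2 10 mM, G6PDH 5 units, 0.20 M phosphate pH 7.4, 37 °C, 30 min. Benzylic alcohols derivatized with (R)-PEIC, reversed-phase HPLC at 248 nm against internal standard, calibration 2-10 μg.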

Experiment [2] is filed under the species Homo sapiens. The experiment can be described thus: Compound was tested for the rate of formation in human liver microsomes 114. The format is functional. In outline: as §1
A general note: Liver microsomes are vesicles of endoplasmic reticulum, rich in cytochrome P450 enzymes.

The species entered for another experiment is Rattus norvegicus. Put plainly: Compound was tested for the rate of formation in rat liver microsomes. The format is functional. In outline: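 Liver microsomes from male Sprague-Dawley rats (~150 g) prepared at 0-4 °C. Incubated with (1'R)- or (1'S)-bufuralol 200 μM, 3 mg protein, NADP+ 1 mM, glucose 6-phosphate 20 mM, MgCl2 10 mM, G6PDH 5 units, 0.20 M phosphate pH 7.4, 37 °C, 30 min. Alcohol diastereomers derivatized with (R)-PEIC, reversed-phase HPLC at 248 nm against internal standard, calibration 10-60 μg.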

The species entered for experiment [3] is Homo sapiens. Put plainly: Compound was tested for the rate of formation in human liver microsomes 116. The format is functional. In a few lines:
as §1

Experiment [4] is filed under the species Homo sapiens. Put plainly: Compound was tested for the rate of formation in human liver microsomes 112. The format is functional. In outline: as §1
Experiment [5] is filed under the species Homo sapiens. The experiment can be described thus: Compound was tested for the rate of formation in human liver microsomes 108. The format is functional. In outline: as §1

The structures appear in SMILES notation.

In turn, `C[C@H](O)c1cccc2cc([C@@H](O)CNC(C)(C)C)oc12` registered a Mean in the experiment listed under Homo sapiens [1] of 66.6. Moreover, the Rate of formation (pM min-1 (mg of protein)-1) was 58.8 in the experiment listed under Homo sapiens [2]; 96.1 in the experiment filed under Rattus norvegicus; 74.9 in the experiment filed under Homo sapiens [3]; 32 in the experiment filed under Homo sapiens [4]; 101 in the experiment filed under Homo sapiens [5].

`C[C@@H](O)c1cccc2cc([C@@H](O)CNC(C)(C)C)oc12` gave a Mean in the experiment listed under Homo sapiens [1] of 70.2. Moreover, the Rate of formation (pM min-1 (mg of protein)-1) stood at 62.1 in the experiment filed under Homo sapiens [2]; 741 in the experiment listed under Rattus norvegicus; 83.3 in the experiment listed under Homo sapiens [3]; 48.9 in the experiment listed under Homo sapiens [4]; 86.5 in the experiment listed under Homo sapiens [5].

As to `C[C@H](O)c1cccc2cc([C@H](O)CNC(C)(C)C)oc12`, the Mean in the experiment filed under Homo sapiens [1] is 266. Further, the Rate of formation (pM min-1 (mg of protein)-1) in the experiment filed under Homo sapiens [2] was determined as 211; in the experiment filed under Rattus norvegicus, 500; in the experiment listed under Homo sapiens [3] it was 355; in the experiment filed under Homo sapiens [4], 136; in the experiment listed under Homo sapiens [5], 363.

As for `C[C@@H](O)c1cccc2cc([C@H](O)CNC(C)(C)C)oc12`, in the experiment listed under Homo sapiens [1], the Mean was determined as 66.5. Besides, the Rate of formation (pM min-1 (mg of protein)-1) in the experiment filed under Homo sapiens [2] stood at 61.7; in the experiment listed under Rattus norvegicus, 2270; in the experiment filed under Homo sapiens [3], 75.3; in the experiment listed under Homo sapiens [4], 54.5; in the experiment listed under Homo sapiens [5] it was 74.5.
